Measurements from ChEMBL document CHEMBL1138298, “Synthesis and evaluation of 7H-8,9-dihydropyrano[2,3-c]imidazo[1,2-a]pyridines as potassium-competitive acid blockers” (J Med Chem, 2007).
Activity calls are given as the source filed them. The calls are words filed in the database; no cut-off is given here.

Target: not listed separately
Test: Inhibition of H+/K+ ATPase in hog gastric mucosa
Assay type: tissue-based, Sus scrofa
Conditions: not given
Procedure, shortened: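 Hog gastric mucosa H+/K+-ATPase (0.5-1 µg/100 µL, with nigericin 1:1) in 4 mM Pipes/8 mM Tris pH 7.4, 0.25 M sucrose, 1 mM MgCl2, stimulated by 1 mM KCl. Compound 1e-4 to 1e-9 M final from DMSO stocks. Started with 1 mM Na-ATP, 30 min room temperature. Phosphate read by malachite green at 680 nm after 15 min.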

| Compound | pIC50 |
| --- | --- |
| CCOC(=O)c1cn2c(C)c(C)nc2c2c1CCC(c1ccccc1)O2 (racemic) | 6 |
| CCc1c(C)nc2c3c(c(C(=O)N(C)C)cn12)CCC(c1ccccc1)O3 (racemic) | 5 |
| Cc1nc2c3c(c(C(=O)N(C)C)cn2c1CN(C)C)CCC(c1ccccc1)O3 (racemic) | 5 |
| CC#CC(=O)c1c(C)nc2c3c(c(C(=O)N(C)C)cn12)CCC(c1ccccc1)O3 (racemic) | 6.2 |
| Cc1nc2c3c(c(C(=O)N4CCNCC4)cn2c1C)CCC(c1ccccc1)O3 (racemic) | 5.3 |
| Cc1nc2c3c(c(C(=O)NC4CC4)cn2c1C)CCC(c1ccccc1)O3 (racemic) | 6 |
| CCN(CC)C(=O)c1cn2c(C)c(C)nc2c2c1CCC(c1ccccc1)O2 (racemic) | 5.2 |
| Cc1nc2c3c(c(C(=O)N(C)C)cn2c1C)CCC(c1cccs1)O3 (racemic) | 5.3 |
| Cc1nc2c3c(c(C(=O)N(C)C)cn2c1CO)CCC(c1ccccc1)O3 (racemic) | 5.6 |
| CC#CC(O)c1c(C)nc2c3c(c(C(=O)N(C)C)cn12)CCC(c1ccccc1)O3 (racemic) | < 4 |
| Cc1nc2c3c(c(C(N)=O)cn2c1C)CCC(c1ccccc1)O3 (racemic) | 5.9 |

Further lines, results first:

| pIC50 | Compound |
| --- | --- |
| 5.9 | Cc1nc2c3c(c(C(=O)N(C)C)cn2c1C)CCC(c1ccccc1F)O3 (racemic) |
| 5.8 | Cc1nc2c3c(c(C(=O)N(C)C)cn2c1C)CCC(c1ccccc1)O3 (racemic) |
| 5.3 | Cc1nc2c3c(c(C(=O)N4CC4)cn2c1C)CCC(c1ccccc1)O3 (racemic) |
| 6.2 | Cc1nc2c3c(c(C(=O)N4CCC4)cn2c1C)CCC(c1ccccc1)O3 (racemic) |
| 5.2 | Cc1nc2c3c(c(C(=O)NC4CCC4)cn2c1C)CCC(c1ccccc1)O3 (racemic) |
| 6.9 | Cc1nc2c3c(ccn2c1C)CCC(c1ccccc1)O3 (racemic) |
| 5.8 | Cc1nc2c3c(c(C(=O)N4CCCC4)cn2c1C)CCC(c1ccccc1)O3 (racemic) |
| > 6 | CCOc1ccc(NC(=O)c2cn3c(C)c(C)nc3c3c2CCC(c2ccccc2)O3)cc1 (racemic) |

Test system: Gastric gland
Test: Inhibition of acid secretion in rabbit intact gastric glands assessed as […] accumulation
Assay type: functional, tissue-based
Conditions: Oryctolagus cuniculus
Procedure, shortened: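 Isolated gastric glands in Krebs-Henseleit with 2 mg/mL rabbit serum albumin and 2 mg/mL glucose. Incubated 30 min at 37 °C, shaking, with 0.125 µM 14C-aminopyrine at pH 7.4, stimulated by 1 mM dibutyryl cAMP, inhibitor 3 nM-100 µM. Stopped by centrifugation. Accumulation taken from pellet/supernatant radioactivity ratio. IC50 from fitted inhibition equation.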

| Compound | IC50 | Activity |
| --- | --- | --- |
| CCOC(=O)c1cn2c(C)c(C)nc2c2c1CCC(c1ccccc1)O2 (racemic) | 2510 nM |  |
| CCc1c(C)nc2c3c(c(C(=O)N(C)C)cn12)CCC(c1ccccc1)O3 (racemic) | 2000 nM |  |
| CC#CC(=O)c1c(C)nc2c3c(c(C(=O)N(C)C)cn12)CCC(c1ccccc1)O3 (racemic) |  | inactive |
| Cc1nc2c3c(c(C(=O)N4CCNCC4)cn2c1C)CCC(c1ccccc1)O3 (racemic) |  | inactive |
| Cc1nc2c3c(c(C(=O)NC4CC4)cn2c1C)CCC(c1ccccc1)O3 (racemic) | 1000 nM |  |
| CCN(CC)C(=O)c1cn2c(C)c(C)nc2c2c1CCC(c1ccccc1)O2 (racemic) | 794 nM |  |
| Cc1nc2c3c(c(C(=O)N(C)C)cn2c1C)CCC(c1cccs1)O3 (racemic) | 631 nM |  |
| Cc1nc2c3c(c(C(=O)N(C)C)cn2c1CO)CCC(c1ccccc1)O3 (racemic) | 31600 nM |  |
| Cc1nc2c3c(c(C(N)=O)cn2c1C)CCC(c1ccccc1)O3 (racemic) | 2510 nM |  |

Further lines, with some results ahead:

| IC50 | Compound | Activity |
| --- | --- | --- |
| 631 nM | Cc1nc2c3c(c(C(=O)N(C)C)cn2c1C)CCC(c1ccccc1F)O3 (racemic) |  |
| 501 nM | Cc1nc2c3c(c(C(=O)N(C)C)cn2c1C)CCC(c1ccccc1)O3 (racemic) |  |
| 398 nM | Cc1nc2c3c(c(C(=O)N4CC4)cn2c1C)CCC(c1ccccc1)O3 (racemic) |  |
| 398 nM | Cc1nc2c3c(c(C(=O)N4CCC4)cn2c1C)CCC(c1ccccc1)O3 (racemic) |  |
| 398 nM | Cc1nc2c3c(c(C(=O)NC4CCC4)cn2c1C)CCC(c1ccccc1)O3 (racemic) |  |
| 316 nM | Cc1nc2c3c(ccn2c1C)CCC(c1ccccc1)O3 (racemic) |  |
| 316 nM | Cc1nc2c3c(c(C(=O)N4CCCC4)cn2c1C)CCC(c1ccccc1)O3 (racemic) |  |
| 200 nM | CCOc1ccc(NC(=O)c2cn3c(C)c(C)nc3c3c2CCC(c2ccccc2)O3)cc1 (racemic) |  |

Test system: Rattus norvegicus
Test: Inhibition of pentagastrin-stimulated acid secretion in intraduodenally dosed perfused Ghosh Schild rat stomach
Assay type: functional
Conditions: intraduodenal
Procedure, shortened: (§1)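 Anaesthetised rat with perfused stomach: 37 °C saline at 0.5 mL/min. Effluent titrated to pH 7 with 0.01 N NaOH in 15-min fractions. Secretion driven by continuous iv pentagastrin, 1 µg/kg (1.65 mL/h). Compound given intraduodenally in 2.5 mL/kg volume 60 min after infusion start. Body temperature held at 37.8-38 °C.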

| Compound | ED50 |
| --- | --- |
| Cc1nc2c3c(c(C(N)=O)cn2c1C)CCC(c1ccccc1)O3 (racemic) | 0.8 µmol/kg |
| Cc1nc2c3c(c(C(=O)N(C)C)cn2c1C)CCC(c1ccccc1)O3 (racemic) | 0.5 µmol/kg |

Test system: Rattus norvegicus
Test: Inhibition of pentagastrin-stimulated acid secretion in perfused Ghosh Schild rat stomach at 1 umol/kg, intraduodenal
Assay type: functional
Design: scale not given: the % may be the effect or the level left
Conditions: not given
Procedure, shortened: as §1

| Compound | Activity |
| --- | --- |
| CCOC(=O)c1cn2c(C)c(C)nc2c2c1CCC(c1ccccc1)O2 (racemic) | 34% |
| CCc1c(C)nc2c3c(c(C(=O)N(C)C)cn12)CCC(c1ccccc1)O3 (racemic) | 30% |
| Cc1nc2c3c(c(C(=O)N(C)C)cn2c1CN(C)C)CCC(c1ccccc1)O3 (racemic) | 20% |
| CC#CC(=O)c1c(C)nc2c3c(c(C(=O)N(C)C)cn12)CCC(c1ccccc1)O3 (racemic) | 43% |
| Cc1nc2c3c(c(C(=O)N4CCNCC4)cn2c1C)CCC(c1ccccc1)O3 (racemic) | 36% |
| Cc1nc2c3c(c(C(=O)N(C)C)cn2c1C)CCC(c1ccccc1F)O3 (racemic) | 73% |
| Cc1nc2c3c(c(C(=O)NC4CC4)cn2c1C)CCC(c1ccccc1)O3 (racemic) | 82% |
| CCN(CC)C(=O)c1cn2c(C)c(C)nc2c2c1CCC(c1ccccc1)O2 (racemic) | 23% |
| CCOc1ccc(NC(=O)c2cn3c(C)c(C)nc3c3c2CCC(c2ccccc2)O3)cc1 (racemic) | 33% |
| Cc1nc2c3c(ccn2c1C)CCC(c1ccccc1)O3 (racemic) | 26% |
| Cc1nc2c3c(c(C(=O)N(C)C)cn2c1C)CCC(c1cccs1)O3 (racemic) | 46% |
| Cc1nc2c3c(c(C(=O)N4CC4)cn2c1C)CCC(c1ccccc1)O3 (racemic) | 35% |
| Cc1nc2c3c(c(C(=O)N4CCC4)cn2c1C)CCC(c1ccccc1)O3 (racemic) | 75% |
| Cc1nc2c3c(c(C(=O)N(C)C)cn2c1CO)CCC(c1ccccc1)O3 (racemic) | 55% |
| Cc1nc2c3c(c(C(=O)NC4CCC4)cn2c1C)CCC(c1ccccc1)O3 (racemic) | 26% |
| CC#CC(O)c1c(C)nc2c3c(c(C(=O)N(C)C)cn12)CCC(c1ccccc1)O3 (racemic) | 22% |
| Cc1nc2c3c(c(C(=O)N4CCCC4)cn2c1C)CCC(c1ccccc1)O3 (racemic) | 47% |

Test system: not listed separately
Test: Dissociation constant, pKa of the compound
Assay type: physicochemical
Conditions: not given
Procedure, shortened: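 Potentiometric cosolvent titration in 0.15 mol/L KCl, pH 2.0-11.0, 25 °C, methanol as cosolvent in varying portions; titrants 0.5 mol/L KOH and HCl.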

| Compound | pKa |
| --- | --- |
| CCOC(=O)c1cn2c(C)c(C)nc2c2c1CCC(c1ccccc1)O2 (racemic) | 6.35 |
| CCc1c(C)nc2c3c(c(C(=O)N(C)C)cn12)CCC(c1ccccc1)O3 (racemic) | 6.7 |
| Cc1nc2c3c(c(C(=O)N(C)C)cn2c1CN(C)C)CCC(c1ccccc1)O3 (racemic) | 4.09 |
| CC#CC(=O)c1c(C)nc2c3c(c(C(=O)N(C)C)cn12)CCC(c1ccccc1)O3 (racemic) | 3.2 |
| Cc1nc2c3c(c(C(=O)N4CCNCC4)cn2c1C)CCC(c1ccccc1)O3 (racemic) | 6.44 |
| Cc1nc2c3c(c(C(=O)NC4CC4)cn2c1C)CCC(c1ccccc1)O3 (racemic) | 6.69 |
| CCN(CC)C(=O)c1cn2c(C)c(C)nc2c2c1CCC(c1ccccc1)O2 (racemic) | 6.75 |
| Cc1nc2c3c(c(C(=O)N(C)C)cn2c1C)CCC(c1cccs1)O3 (racemic) | 6.64 |
| Cc1nc2c3c(c(C(=O)N(C)C)cn2c1CO)CCC(c1ccccc1)O3 (racemic) | 5.86 |
| CC#CC(O)c1c(C)nc2c3c(c(C(=O)N(C)C)cn12)CCC(c1ccccc1)O3 (racemic) | 5.58 |
| Cc1nc2c3c(c(C(N)=O)cn2c1C)CCC(c1ccccc1)O3 (racemic) | 6.52 |

Next, values leading:

| pKa | Compound |
| --- | --- |
| 6.78 | Cc1nc2c3c(c(C(=O)N(C)C)cn2c1C)CCC(c1ccccc1F)O3 (racemic) |
| 7.15 | Cc1nc2c3c(c(C(=O)N(C)C)cn2c1C)CCC(c1ccccc1)O3 (racemic) |
| 6.63 | Cc1nc2c3c(c(C(=O)N4CC4)cn2c1C)CCC(c1ccccc1)O3 (racemic) |
| 6.64 | Cc1nc2c3c(c(C(=O)N4CCC4)cn2c1C)CCC(c1ccccc1)O3 (racemic) |
| 6.68 | Cc1nc2c3c(c(C(=O)NC4CCC4)cn2c1C)CCC(c1ccccc1)O3 (racemic) |
| 7.73 | Cc1nc2c3c(ccn2c1C)CCC(c1ccccc1)O3 (racemic) |
| 6.73 | Cc1nc2c3c(c(C(=O)N4CCCC4)cn2c1C)CCC(c1ccccc1)O3 (racemic) |
| 6.57 | CCOc1ccc(NC(=O)c2cn3c(C)c(C)nc3c3c2CCC(c2ccccc2)O3)cc1 (racemic) |

Test system: not listed separately
Test: Distribution coefficient, log D of the compound
Assay type: physicochemical
Conditions: octanol/water
Procedure, shortened: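 Distribution between 1-octanol and aqueous KCl measured by potentiometric titration over pH 2.0-11.0 at 25 °C.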

| Compound | logD |
| --- | --- |
| CCOC(=O)c1cn2c(C)c(C)nc2c2c1CCC(c1ccccc1)O2 (racemic) | 4.56 |
| CCc1c(C)nc2c3c(c(C(=O)N(C)C)cn12)CCC(c1ccccc1)O3 (racemic) | 3 |
| Cc1nc2c3c(c(C(=O)N(C)C)cn2c1CN(C)C)CCC(c1ccccc1)O3 (racemic) | 1.8 |
| CC#CC(=O)c1c(C)nc2c3c(c(C(=O)N(C)C)cn12)CCC(c1ccccc1)O3 (racemic) | 3.2 |
| Cc1nc2c3c(c(C(=O)N4CCNCC4)cn2c1C)CCC(c1ccccc1)O3 (racemic) | 1.53 |
| Cc1nc2c3c(c(C(=O)NC4CC4)cn2c1C)CCC(c1ccccc1)O3 (racemic) | 3.22 |
| CCN(CC)C(=O)c1cn2c(C)c(C)nc2c2c1CCC(c1ccccc1)O2 (racemic) | 3.2 |
| Cc1nc2c3c(c(C(=O)N(C)C)cn2c1C)CCC(c1cccs1)O3 (racemic) | 2.05 |
| Cc1nc2c3c(c(C(=O)N(C)C)cn2c1CO)CCC(c1ccccc1)O3 (racemic) | 1.52 |
| CC#CC(O)c1c(C)nc2c3c(c(C(=O)N(C)C)cn12)CCC(c1ccccc1)O3 (racemic) | 2.5 |
| Cc1nc2c3c(c(C(N)=O)cn2c1C)CCC(c1ccccc1)O3 (racemic) | 2.53 |

Second part, the compound after the results:

| logD | Compound |
| --- | --- |
| 2.8 | Cc1nc2c3c(c(C(=O)N(C)C)cn2c1C)CCC(c1ccccc1F)O3 (racemic) |
| 2.83 | Cc1nc2c3c(c(C(=O)N(C)C)cn2c1C)CCC(c1ccccc1)O3 (racemic) |
| 2.9 | Cc1nc2c3c(c(C(=O)N4CC4)cn2c1C)CCC(c1ccccc1)O3 (racemic) |
| 2.6 | Cc1nc2c3c(c(C(=O)N4CCC4)cn2c1C)CCC(c1ccccc1)O3 (racemic) |
| 3.76 | Cc1nc2c3c(c(C(=O)NC4CCC4)cn2c1C)CCC(c1ccccc1)O3 (racemic) |
| 3.5 | Cc1nc2c3c(ccn2c1C)CCC(c1ccccc1)O3 (racemic) |
| 2.83 | Cc1nc2c3c(c(C(=O)N4CCCC4)cn2c1C)CCC(c1ccccc1)O3 (racemic) |
| 4.3 | CCOc1ccc(NC(=O)c2cn3c(C)c(C)nc3c3c2CCC(c2ccccc2)O3)cc1 (racemic) |
